From the array DNA melting data of Ke et al. (doi:10.1101/2024.01.08.574731) come the findings set out here.

Data set [1] is described as follows: melting temperature; fluorescence melt of hairpins on a sequencing array, two-state fit, raised by 9.35 °C to match UV melts. As to conditions: sodium 0.088 M. In short, it runs like this: (§1)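 Folding enthalpy and melting temperature come from bootstrapped two-state fits to Cy3 fluorescence of library hairpins carrying annealed Cy3 and quencher oligos on a sequenced MiSeq flow cell. Imaging was done in 50 mM Na-HEPES pH 8.0, 25 mM NaCl, stepping by 2.5 °C up to 60 °C, and signals were normalised to pre-quench Cy3 and to control constructs. Results of four replicates were combined by inverse variance, and fitted temperatures were raised by 9.35 °C to match UV melts.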

Data set [2] can be described thus: folding enthalpy; higher = less favourable; fluorescence melt of hairpins on a sequencing array, two-state fit. Particulars: sodium 0.088 M. In short, it runs like this:
as §1

GCGGTGCTCCGC ((((....)))): in data set [1], the Tm was 56.1 °C. Further, the folding enthalpy in data set [2] was -18.6 kcal/mol.
In the same order, the values of GCGGTGGACCGC ((((....)))) are 59.6 °C and -26.6 kcal/mol.
As for GCGGTGGGAAACCACTGC ((.((((....)))).)), the Tm in data set [1] stood at 60.4 °C. Besides, in data set [2], the folding enthalpy is -38.9 kcal/mol.
Turning to GCGGTGTGCCGC ((((....)))), the Tm in data set [1] is 67.6 °C. In addition, the folding enthalpy in data set [2] was -19.1 kcal/mol.
For GCGGTTACGAAAGTACGC (((..(((....)))))), in that order: 48.4 °C and -26.7 kcal/mol.
As to GCGGTTCGAAAGAATCGC (((.(((....))).))), the Tm in data set [1] came out at 66.4 °C. For the same sequence, the folding enthalpy in data set [2] was -43.4 kcal/mol.
In the same order, the values of GCGGTTGCGAAAGCACGC (((..(((....)))))) are 56.6 °C and -19.9 kcal/mol.
For GCGGTTGGAAACGACTGC ((.((.(....).)).)), in that order: 37.8 °C and -15.3 kcal/mol.
For GCGGTTGGAAACGATCGC (((.(.(....).).))), in that order: 45.3 °C and -28.5 kcal/mol.
For the sequence GCGGTTTTCCGC ((((....)))), in data set [1], the Tm was 58.4 °C. Besides, the folding enthalpy in data set [2] was -30.3 kcal/mol.
In the same order, the values of GCGTAACAACGC ((((....)))) are 52.9 °C and -27 kcal/mol.
For GCGTAACGACGC ((((....)))), in that order: 51.4 °C and -21.9 kcal/mol.
For GCGTAAGAAATTACGC ((((((....)))))), in that order: 55.3 °C and -40.4 kcal/mol.
GCGTAATCACGC ((((....)))): the Tm in data set [1] worked out at 52.7 °C. In data set [2], the folding enthalpy is -21.9 kcal/mol.
As for GCGTACAAACGC ((((....)))), the Tm in data set [1] is 51.1 °C. Further, the folding enthalpy in data set [2] was -21.5 kcal/mol.
In the same order, the values of GCGTACCACGC ((((...)))) are 55.9 °C and -24.7 kcal/mol.
For GCGTACCCACGC ((((....)))), in that order: 53.1 °C and -21.2 kcal/mol.
As for GCGTACGAAAGTAAACGC ((((((....)))..))), the Tm in data set [1] is 51.9 °C. For the same sequence, the folding enthalpy in data set [2] was -34.5 kcal/mol.
For GCGTACGAAAGTACCGC ((((((....))).))), in that order: 56.8 °C and -22.2 kcal/mol.
For GCGTACGAAAGTAGCCGC ((((((....)))..))), in that order: 51.2 °C and -14.4 kcal/mol.
In the same order, the values of GCGTACGAACGC ((((....)))) are 51.5 °C and -23.9 kcal/mol.
With GCGTACGGAAACACACGC ((((..(....)..)))), the Tm in data set [1] turned out to be 38.8 °C. The folding enthalpy in data set [2] is -28.7 kcal/mol.
In the same order, the values of GCGTACGGAAACGTACAC (.(((((....))))).) are 42.8 °C and -15.1 kcal/mol.
In the same order, the values of GCGTACGTACGC ((((....)))) are 55.3 °C and -29.9 kcal/mol.
In the same order, the values of GCGTACTCGAAAGAGCGC (((..(((....)))))) are 47.8 °C and -28.6 kcal/mol.
GCGTAGACACGC ((((....)))): the Tm in data set [1] came out at 50.7 °C. The folding enthalpy in data set [2] is -19.8 kcal/mol.
For the sequence GCGTAGATACGC ((((....)))), in data set [1], the Tm is 52.9 °C. Further, in data set [2], the folding enthalpy is -19.8 kcal/mol.
In the same order, the values of GCGTAGCCGAAAGGCCGC (((..(((....)))))) are 58 °C and -16.8 kcal/mol.
For GCGTAGCGAAAGCATCGC (((..((....))..))), in that order: 55.1 °C and -15.4 kcal/mol.
As to GCGTAGCGAAAGCCACGC ((((.((....)).)))), the Tm in data set [1] was 60.1 °C. In addition, the folding enthalpy in data set [2] is -18.7 kcal/mol.
For GCGTAGCGAAAGCTATGC ((.((((....)))).)), in that order: 62.4 °C and -18 kcal/mol.
For GCGTAGCGAAAGCTGGGC ((..(((....)))..)), in that order: 49.3 °C and -12.1 kcal/mol.
